Pf gamet viab: late stage P. falciparum gametocyte viability inhibitors, primary screen, ATP luminescence, HTS. P. falciparum stage V gametocytes, 24 h. inhibition, % at 10.9 µM. actives 0.065% (n = 150,000);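 active means inhibition above the mean plus 3 SD of compounds within the control limits, set per campaign, cut at about 38% in these data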
APP 5'UTR act: activators of APP 5'UTR luciferase reporter, primary screen, SH-SY5Y cells; SH-SY5Y APP 5'UTR luciferase reporter, luminescence; zero percent = DMSO vehicle wells; activation, % at 2 µM; actives 1% (n = 190,000); AID 1276, 2008;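 active means activation above a set limit, based on mean plus 3 SD of controls, cut at about 140% in these data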
FLuc inh counter: firefly luciferase enzyme inhibitors, primary screen, artefact control for luciferase-based inhibitor screens, biochemical, luminescence, ATPLite; Luciferin 4-monooxygenase (Photinus pyralis), P08659; 10 min; inhibition, % at 10 µM; actives 1.5% (n = 200,000);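 active means inhibition above about 50% when tested at 10 µM, limit read from the data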
Target sequence (P08659 whole entry, looked up): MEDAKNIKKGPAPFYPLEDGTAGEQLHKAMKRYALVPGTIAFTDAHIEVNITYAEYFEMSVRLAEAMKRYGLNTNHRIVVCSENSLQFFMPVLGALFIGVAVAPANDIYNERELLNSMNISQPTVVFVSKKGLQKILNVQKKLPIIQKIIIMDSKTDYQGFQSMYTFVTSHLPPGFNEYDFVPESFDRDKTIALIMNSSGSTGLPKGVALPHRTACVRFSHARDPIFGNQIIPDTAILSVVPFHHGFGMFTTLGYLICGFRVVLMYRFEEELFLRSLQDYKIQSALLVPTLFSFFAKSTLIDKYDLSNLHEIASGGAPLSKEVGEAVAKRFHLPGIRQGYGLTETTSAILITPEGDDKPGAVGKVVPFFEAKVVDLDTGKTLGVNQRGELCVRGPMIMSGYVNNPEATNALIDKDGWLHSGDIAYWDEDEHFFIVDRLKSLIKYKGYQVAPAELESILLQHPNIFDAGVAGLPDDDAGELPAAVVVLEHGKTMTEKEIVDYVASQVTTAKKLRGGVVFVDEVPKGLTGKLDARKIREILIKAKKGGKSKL
STAT1 act: STAT1 signaling activators, primary screen, cell-based, HTS, luciferase reporter; AID 932, 2007; actives 2.6% (n = 200,000); NIH 3T3 STAT1-luciferase reporter, IFN-gamma, luminescence; 100% = IFN-gamma alone, no compound; activation (% of control), % at 5.5 µM;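 active means activation above the screen-wide mean activation plus 3 SD, cut at about 130% in these data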
FLuc act counter: FLuc activators, initial screening, artefact control for FLuc-dependent activation tests, biochemical, ATPlite luminescence; Luciferin 4-monooxygenase (Photinus pyralis), P08659; ATPlite luciferase biochemical, 10 min; 0 = ATP-free wells, 1 = DMSO control; activation factor at 10 µM; 200,000 tested, under 10 active; AID 1027, 2008;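 active means luciferase activation factor, scaled between plate controls, of at least 2 with compound at 10 µM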
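assay system = Luciferase/luciferin detection reagent, cell-free biochemical luciferase assay | also added = ATP substrate | times = 10 min post-reagent at room temperature | measured by = luminescence from luciferase reaction | measure = luciferase activation, seen as luminescence increase over controls | benchmarks = low control with PBS replacing ATP, high control enzyme plus ATP without compound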
NF-kB expr up: activators of NF-kB expression in neurons, primary screen, cell-based, HTS. human neuronal cells, NF-kB reporter expression; hits give high values. fold change at 12.5 µM. actives 1.6% (n = 190,000). AID 1239, 2008; in the data active means fold change above about 3.3
Numbers stand for hits; i = inactive; nt = no result shown. Most compounds without a hit are left out; they make up all but 3.5% or so of the library.

SMILES	Pf gamet viab	APP 5'UTR act	FLuc inh counter	STAT1 act	FLuc act counter	NF-kB expr up
O=C(OCCc1cc2ccccc2c(=O)o1)c1ccc(C(F)(F)F)cc1	i	nt	nt	nt	nt	nt
CCC(NC(=O)c1ccccc1NC(=O)c1ccccc1)C(=O)NNC(=O)c1cccnc1 (centres undefined)	i	nt	nt	nt	nt	nt
Cc1cccc(/C(N)=N/OC(=O)C23CC4CC(CC(C4)C2)C3)c1	i	i	62	i	i	i
O=S(=O)(c1ccc(Cl)cc1)N1CCCN(c2nc3ccc(Cl)cc3s2)CC1	i	nt	nt	nt	nt	nt
COc1cc(NC(=S)Nc2ccccn2)cc(OC)c1	nt	i	i	i	i	i
O=C1NC(c2ccc(Br)cc2)=N/C1=C/c1ccco1	i	140	i	i	i	i
COc1cccc(NC(=O)Nc2ccc3c(c2)nc(C)n3C)c1	i	i	92	i	i	5.7
CC1CN(C(=O)c2ccc(COc3ccc(C(C)C)cc3)o2)CC(C)O1 (centres undefined)	i	i	i	129	i	i
CC1(C)CC(=O)c2c(O)cc(OCc3ccc(Br)cc3)cc2O1	nt	139	i	146	i	i
Brc1ccc(/C=C/C=N/Nc2nc3ccccc3s2)cc1	nt	i	i	i	i	i
CC(/C=N/Nc1nc(C)cc(=O)[nH]1)=C\c1ccccc1	i	i	i	i	i	i
COc1ccc(-c2csc(N3N=C(C)C(C)C3=O)n2)cc1 (centres undefined)	nt	i	61	132	i	i
O=C(c1ccc(N2C(=O)C3C4c5ccccc5C(c5ccccc54)C3C2=O)cc1)N1CCOCC1 (centres undefined)	nt	i	i	i	i	i
NC(=O)Cn1nnc(-c2ccc(NC(=O)c3ccc(F)cc3)cc2)n1	i	i	i	i	i	i
Clc1ccccc1Nc1nnc(-c2ccncc2)s1	i	160.4	81.7	130.6	i	4.21
CC(=O)Nc1sc2c(c1C#N)CCC(C)C2 (centres undefined)	i	i	i	i	i	i
Cc1ccc(S(=O)(=O)N2CC3(C)CN(S(=O)(=O)c4ccc(C)cc4)CC(C)(C2)C3)cc1	nt	i	i	i	i	i
CCOc1ccc(N=c2scc(-c3ccccc3)n2CCO)cc1	nt	i	i	i	i	i
O=C(N/N=C/c1ccc(F)cc1)c1ccc(Br)cc1	nt	i	i	i	i	i
CCn1cnc2cc(NC(=O)c3ccc(C)cc3)ccc21	i	nt	nt	nt	nt	nt
CCN1C(=O)/C(=C/C=C2/SCCN2C)SC1=S	i	i	i	152	i	4.7
CC(C)OC(=O)c1ccc(NC(=O)C2C3CC4OC(=O)C2C4C3)cc1 (centres undefined)	i	i	i	133.3	i	i
O=C(N/N=C/c1ccccc1Cl)c1[nH]c2ccc(Br)cc2c1-c1ccccc1	i	i	i	i	i	4.1
COc1ccc(-n2c(C)cc(C(=O)COc3ccc(C)nc3[N+](=O)[O-])c2C)cc1	i	i	i	i	i	i
CC(C)COc1ccc(C(=O)Nc2ccc([N+](=O)[O-])cc2)cc1	nt	i	i	i	i	i
SMILES	Pf gamet viab	APP 5'UTR act	FLuc inh counter	STAT1 act	FLuc act counter	NF-kB expr up
O=C(Nc1ccc2nc(-c3ccccn3)[nH]c2c1)C1CCCCC1	i	i	62.7	i	i	i
Cc1nc2cc(NC(=O)NC(C)(C)C)ccc2n1C	i	i	i	i	i	i
CC(C)(C)c1ccc(NC(=O)COC(=O)c2ccc(NS(=O)(=O)c3ccc(F)c(F)c3)cc2)cc1	nt	i	i	i	i	i
O=C1CC(NCCC2=CCCCC2)C(=O)N1c1cccc(Cl)c1Cl (centres undefined)	nt	i	i	i	i	i
CCCCN(CC)Cc1ccc(CNC(=O)Nc2ccc(F)cc2)o1	nt	i	i	i	i	i
CCC(=O)Nc1ccccc1C(=O)OCC(=O)c1ccccc1	i	i	i	138	i	i
Cc1ccc(N=Nc2c(O)n(CN3CCOCC3)c3ccccc23)cc1	nt	166.7	i	162.9	i	i
CC1CCN(c2nc3c(c(=O)[nH]c(=O)n3C)n2CC(C)CSc2nnnn2-c2ccccc2)CC1 (centres undefined)	i	i	i	i	i	i
Cc1cc2nc(-c3cccnc3SCC(=O)NC3CC3)[nH]c2cc1C	i	i	70	i	i	i
COCCn1nnnc1C(CC(C)C)N1CCN(c2cccc(OC)c2)CC1 (centres undefined)	i	i	i	i	i	5.8
Cc1c(-c2ccc(Br)cc2)nc2ccccn12	i	i	i	148	i	i
O=C(C1CC(c2ccc(F)cc2)=NO1)N1CCCCC1 (centres undefined)	nt	i	i	132	i	i
COc1ccc(-c2csc(C3=C(O)CN(CCCN4CCCC4=O)C3=N)n2)cc1OC	i	i	56	i	i	i
O=C1Cc2ccccc2C(=O)N1OCc1ccc(Cl)cc1	41	i	i	i	i	i
Cc1ccc(CNc2ccc3c(c2)nc(C)n3C)cc1	i	nt	nt	nt	nt	nt
COc1cc(OC)c(OC)cc1/C=C1\CCC(C2CCCC2)C1=O (centres undefined)	i	i	i	i	i	i
C=CCN1CCN(C(c2cc(OC)ccc2OC)c2nnnn2CC2CCCO2)CC1 (centres undefined)	nt	i	i	i	i	i
Cc1ccc2c(c1)-n1c(nc3ccccc3c1=O)C(CC(C)C)NC2=O (centres undefined)	i	nt	nt	nt	nt	nt
COC(=O)CCCCCN1C(=O)NC(C2CC2)C(C(=O)OCc2ccccc2)=C1C (centres undefined)	i	nt	nt	nt	nt	nt
Cc1cccc(N2CCCC2=Nc2ccc(Br)cc2C#N)c1	nt	i	i	i	i	i
CCOC(=O)c1ccc2nc(NC(=O)c3cccs3)sc2c1	nt	i	i	140	i	7
O=[N+]([O-])c1ccc(N2CCN(S(=O)(=O)c3ccccc3)CC2)cc1	i	nt	nt	nt	nt	nt
CC(C)N1CCN(Cc2cccn2-c2nccs2)CC1CCO (centres undefined)	i	i	i	i	i	nt
CCCC(=O)Nc1nc2ccc(C(=O)OCC)cc2s1	nt	i	i	i	i	i
CCOc1ccc(C(=O)NCC(=O)OCC(=O)Nc2ccc(C)c(S(=O)(=O)N(C)C)c2)cc1	nt	i	65	i	i	i
SMILES	Pf gamet viab	APP 5'UTR act	FLuc inh counter	STAT1 act	FLuc act counter	NF-kB expr up
COc1ccc(NC(=O)NC(C)C2CC3CCC2C3)cc1 (centres undefined)	i	i	i	i	i	i
CCC(N=c1cc(-c2ccc(OC)c(OC)c2)oc2ccc(C)cc12)C(=O)O (centres undefined)	i	i	i	i	i	i
C/C(=N\NC(=O)c1ccccc1O)c1cccs1	i	i	92	i	i	3.6
O=c1c(Cl)c(N2CCN(c3ccc(F)cc3)CC2)cnn1-c1nc2ccccc2s1	nt	i	i	140	i	i
c1ccc2[nH]c(NN=C3CCCCCC3)nc2c1	i	i	82	i	i	i
CCC(=O)N1CCN(c2nc3ccccc3s2)CC1	i	i	i	129	i	i
COC(=O)c1c(-c2ccncc2)csc1NC(=O)c1ccoc1C	i	i	i	136	i	i
CCSc1nnc(N2C(=O)c3ccc(C(=O)c4ccc(C(=O)O)cc4)cc3C2=O)s1	i	nt	nt	nt	nt	nt

Bioassay records as filed in PubChem.
